In ChEMBL document CHEMBL1124947, “Cationic antiprotozoal drugs. Trypanocidal activity of 2-(4'-formylphenyl)imidazo[1,2-a]pyridinium guanylhydrazones and related derivatives of quaternary heteroaromatic compounds” (J Med Chem, 1990):

Columns and labels:
Assay type in all cases: functional
[1] = system: Mus musculus; assay: Trypanocidal Activity at I.C.E. value 0.40 when administered perorally.
[2] = system: Mus musculus; assay: Trypanocidal Activity at I.C.E. value 0.84 when administered subcutaneously.
In short: (§1)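 Mice, in groups of five per dose, were given a standard inoculum of blood-stage T. rhodesiense that is lethal to all untreated controls, then dosed subcutaneously. Usually 11 dose levels were used (2^n × 0.42 mg/kg).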

[3] = system: Mus musculus; assay: Trypanocidal Activity at I.C.E. value 0.31 when administered perorally.
[4] = system: Mus musculus; assay: Trypanocidal Activity at I.C.E. value 0.94 when administered subcutaneously.; in short: as §1
[5] = system: Mus musculus; assay: Trypanocidal Activity at I.C.E. value 0.12 when administered perorally.
[6] = system: Mus musculus; assay: Trypanocidal Activity at I.C.E. value 0.21 when administered subcutaneously.
[7] = system: Mus musculus; assay: Trypanocidal Activity at I.C.E. value 0.19 when administered subcutaneously.
[8] = system: Mus musculus; assay: Trypanocidal Activity at I.C.E. value 0.17 when administered perorally.
[9] = system: Mus musculus; assay: Trypanocidal Activity at I.C.E. value 0.20 when administered subcutaneously.
[10] = system: Mus musculus; assay: Trypanocidal Activity at I.C.E. value 0.50 when administered subcutaneously.
In short: (§2)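 Blood-stage T. rhodesiense infection came from a standard inoculum lethal to all untreated mice. Drug was given by subcutaneous injection to groups of five mice. Survival beyond 30 days counted as cure. […] Sub-curative doses scored 0, and data were normalized at each dose.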

[11] = system: Mus musculus; assay: Trypanocidal Activity at I.C.E. value 0.20 when administered perorally.
[12] = system: Mus musculus; assay: Trypanocidal Activity at I.C.E. value 0.30 when administered subcutaneously.; in short: as §2
[13] = system: Mus musculus; assay: Trypanocidal Activity at I.C.E. value 0.52 when administered perorally.
[14] = system: Mus musculus; assay: Trypanocidal Activity at I.C.E. value 0.86 when administered subcutaneously.; in short: as §1
[15] = system: Mus musculus; assay: Trypanocidal Activity at I.C.E. value 0.06 when administered perorally.
[16] = system: Trypanosoma brucei rhodesiense; assay: In Vitro measurement of inhibition of thymidine uptake in cell culture of Trypanosoma rhodesiense; details: read-out: ID50 (the source's name)
In short: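 Parasites harvested from infected rats and incubated 3 h across a drug concentration series, usually 0.1–100 µg/mL. Incorporation of radiolabeled thymidine measured. ID50 is the concentration (µg/mL) producing 50% inhibition.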

[17] = system: Trypanosoma brucei rhodesiense; assay: In Vitro measurement of inhibition of leucine uptake in cell culture of Trypanosoma rhodesiense; details: read-out: ID50 (the source's name)
In short: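 Trypanosomes harvested from infected rats, cultured 3 h with several concentrations of drug, usually 0.1–100 µg/mL. Radiolabeled L-leucine uptake measured. ID50 is the concentration in µg/mL giving 50% inhibition of incorporation.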

[18] = system: Mus musculus; assay: Trypanocidal Activity at I.C.E. value 0.22 when administered subcutaneously.
[19] = system: Mus musculus; assay: Trypanocidal Activity at I.C.E. value 0.55 when administered subcutaneously.; in short: as §1
[20] = system: Mus musculus; assay: Trypanocidal Activity at I.C.E. value 0.76 when administered subcutaneously.; in short: as §1
[21] = system: Mus musculus; assay: Trypanocidal Activity at I.C.E. value 0.62 when administered subcutaneously.; in short: as §1
[22] = system: Mus musculus; assay: Trypanocidal Activity at I.C.E. value 0.83 when administered subcutaneously.; in short: as §1
[23] = system: Mus musculus; assay: Trypanocidal Activity at I.C.E. value 0.28 when administered perorally.
[24] = system: Mus musculus; assay: Trypanocidal Activity at I.C.E. value 0.46 when administered subcutaneously.; in short: as §2
[25] = system: Mus musculus; assay: Trypanocidal Activity at I.C.E. value 0.49 when administered perorally.
[26] = system: Mus musculus; assay: Trypanocidal Activity at I.C.E. value 0.34 when administered subcutaneously.; in short: as §2
[27] = system: Mus musculus; assay: Trypanocidal Activity at I.C.E. value 0.66 when administered subcutaneously.; in short: as §1
[28] = system: Mus musculus; assay: Trypanocidal Activity at I.C.E. value 0.49 when administered subcutaneously.; in short: as §2
[29] = system: Mus musculus; assay: Trypanocidal Activity at I.C.E. value 0.23 when administered subcutaneously.; in short: as §2
[30] = system: Mus musculus; assay: Trypanocidal Activity at I.C.E. value >0.15 when administered subcutaneously.; in short: as §1
[31] = system: Mus musculus; assay: Trypanocidal Activity was determined after subcutaneous administration; in short: as §1

## Br.CCCCSc1ccc2n(c1)cc(-c1ccc(/C=N/NC(=N)NO)cc1)[n+]2C.[Br-]
[1]
  CD50: 26 mg/kg
[2]
  CD50: 0.8 mg/kg

## Br.CCCSc1ccc2n(c1)cc(-c1ccc(/C=N/NC(=N)N3CCCC3)cc1)[n+]2C.[Br-]
[3]
  CD50: 53 mg/kg
[4]
  CD50: 0.1 mg/kg

## Br.C[n+]1ccc(COc2ccc(/C=N/NC3=NCCN3)cc2)cc1.[Br-]
[5]
  CD50: 424 mg/kg
[6]
  CD50: 13 mg/kg

## Br.C[n+]1ccccc1COc1ccc(/C=N/NC(=N)N2CCCC2)cc1.[Br-]
[7]
  CD50: 0.1 mg/kg
[8]
  CD50: 106 mg/kg

## C=CC[n+]1c(-c2ccc(NC(C)=O)cc2)cn2ccccc21.[Br-]
[9]
  CD50: 26 mg/kg

## Br.CCCCNC(=N)N/N=C/c1ccc(-c2cn3ccccc3[n+]2C)cc1.[Br-]
[10]
  CD50: 0.8 mg/kg

## C[n+]1c(-c2ccc(/C=N/NC(=N)N3CCSC3)cc2)cn2ccccc21.Cc1ccc(S(=O)(=O)O)cc1.Cc1ccc(S(=O)(=O)[O-])cc1
[11]
  CD50: 212 mg/kg
[12]
  CD50: 13 mg/kg

## Br.Cc1cccc2n1cc(/C=C/c1ccc(/C=N/NC3=NCCN3)cc1)[n+]2C.[Br-]
[13]
  CD50: 26 mg/kg
[14]
  CD50: 0.4 mg/kg

## Br.Cn1c[n+](Cc2ccc(/C=N/NC(=N)N)cc2)c2ccccc21.[Br-]
[15]
  CD50: 424 mg/kg
[7]
  CD50: 6.6 mg/kg

## Br.C[n+]1c(-c2ccc(/C=N/NC(=N)NN3CCOCC3)cc2)cn2ccccc21.[Br-]
[16]
  IC50: 6.7 µg/mL
[17]
  IC50: 9.7 µg/mL
[18]
  CD50: 0.8 mg/kg

## Br.CSC(=N)N/N=C/c1ccc(-c2cn3ccccc3[n+]2C)cc1.[Br-]
[16]
  IC50: 3.8 µg/mL
[19]
  CD50: 6.6 mg/kg
[17]
  IC50: 5.8 µg/mL

## Br.Cc1ccc2n(c1)cc(-c1ccc(/C=N/NC3=NCCCN3)cc1)[n+]2C.[Br-]
[20]
  CD50: 0.2 mg/kg

## Cc1ccc(S(=O)(=O)[O-])cc1.Cc1cccc2n1cc(/C=C/c1ccc(/C=N/NC(=O)c3ccc(N)cc3)cc1)[n+]2C
[21]
  CD50: 6.6 mg/kg

## C[n+]1cccc(COc2ccc(/C=N/NC(=N)NO)cc2)c1.Cc1ccc(S(=O)(=O)O)cc1.Cc1ccc(S(=O)(=O)[O-])cc1
[16]
  IC50: 3.8 µg/mL
[17]
  IC50: 10.3 µg/mL
[18]
  CD50: 1.6 mg/kg

## CCCCSc1ccc2n(c1)cc(-c1ccc(/C=N/NC(=N)N)cc1)[n+]2C.Cc1ccc(S(=O)(=O)O)cc1.Cc1ccc(S(=O)(=O)[O-])cc1
[22]
  CD50: 0.4 mg/kg
[23]
  CD50: 106 mg/kg

## Br.Cc1ccc2n(c1)cc(COc1ccc(/C=N/NC(=N)N3CCCC3)cc1)[n+]2C.[Br-]
[24]
  CD50: 0.8 mg/kg
[25]
  CD50: 13 mg/kg

## Br.C[n+]1c(-c2ccc(/C=C/C=N/NC(=N)N3CCCC3)cc2)cn2ccccc21.[Br-]
[3]
  CD50: 53 mg/kg
[26]
  CD50: 0.8 mg/kg

## Br.CC/N=C(\NCC)N/N=C/c1ccc(-c2cn3cc(C)ccc3[n+]2C)cc1.[Br-]
[27]
  CD50: 1.6 mg/kg

## Br.Cc1ccc2n(c1)cc(-c1ccc(/C=N/NC(=N)N3CCCC3)cc1)[n+]2C.[Br-]
[28]
  CD50: 0.1 mg/kg

## Br.Cn1c[n+](Cc2ccc(/C=N/NC(=N)N3CCCC3)cc2)c2ccccc21.[Br-]
[29]
  CD50: 6.6 mg/kg
[5]
  CD50: 424 mg/kg
[16]
  IC50: 0.6 µg/mL
[17]
  IC50: 0.7 µg/mL

## C[n+]1c(-c2ccc(/C=N/Nc3nc[nH]n3)cc2)cn2ccsc21.[Br-]
[10]
  CD50: 13 mg/kg

## C[n+]1c(-c2ccc(/C=N/NC(=N)N[N+](=O)[O-])cc2)cn2ccccc21.[Br-]
[30]
  CD50: <26 mg/kg

## Cc1ccc2n(c1)cc(-c1ccc(/C=N/NC(=N)N[N+](=O)[O-])cc1)[n+]2C.[Br-]
[31]
  CD50: <26 mg/kg
